This is an account of results in ChEMBL document CHEMBL3525985, “Regiospecificity and stereospecificity of human UDP-glucuronosyltransferases in the glucuronidation of estriol, 16-epiestriol, 17-epiestriol, and 13-epiestradiol” (Drug Metab Dispos, 2013).

Holding throughout (assay type): ADME
The target in series [1] is T1, UDP-glucuronosyltransferase 2B4 (Homo sapiens, UniProt P06133).
T1 sequence (P06133 whole entry): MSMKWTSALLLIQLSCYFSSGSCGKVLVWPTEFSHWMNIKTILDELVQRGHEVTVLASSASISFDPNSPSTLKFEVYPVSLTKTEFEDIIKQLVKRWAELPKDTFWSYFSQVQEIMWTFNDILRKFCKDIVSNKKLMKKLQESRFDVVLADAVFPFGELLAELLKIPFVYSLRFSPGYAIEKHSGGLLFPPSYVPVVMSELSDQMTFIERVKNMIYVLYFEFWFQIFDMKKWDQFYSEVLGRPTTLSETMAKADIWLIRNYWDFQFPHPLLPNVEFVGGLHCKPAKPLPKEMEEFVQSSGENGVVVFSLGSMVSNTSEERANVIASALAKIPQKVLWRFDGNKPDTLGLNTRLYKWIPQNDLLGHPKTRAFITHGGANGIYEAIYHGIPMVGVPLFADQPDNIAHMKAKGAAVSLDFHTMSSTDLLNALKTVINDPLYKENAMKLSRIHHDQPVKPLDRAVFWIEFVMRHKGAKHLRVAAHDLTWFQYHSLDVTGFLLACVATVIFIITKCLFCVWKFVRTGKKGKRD
Description: Drug metabolism assessed as recombinant human C-terminal His-tagged UGT2B4-mediated 17-epiestriol-17-glucuronide formation at 200 uM after 15 to 60 mins by HPLC analysis in presence of UDPGA. The note with it: recombinant enzyme. The gist of the method:
(§1)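 Screening at a single substrate concentration of 200 μM, in triplicate. The reaction used 5 or 50 µg of UGT-enriched insect cell membranes in 50 mM phosphate pH 7.4 with 10 mM MgCl₂ and 5 mM UDPGA, 10% final DMSO. Incubation was 15–60 min at 37°C. Perchloric acid stopped the reaction and supernatants were analysed by HPLC. Controls lacked UDPGA. Rates were normalized to relative UGT expression level.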

Series [2] addresses T2, UDP-glucuronosyltransferase 2A1 (Homo sapiens, UniProt P0DTE4).
T2 sequence (P0DTE4 whole entry): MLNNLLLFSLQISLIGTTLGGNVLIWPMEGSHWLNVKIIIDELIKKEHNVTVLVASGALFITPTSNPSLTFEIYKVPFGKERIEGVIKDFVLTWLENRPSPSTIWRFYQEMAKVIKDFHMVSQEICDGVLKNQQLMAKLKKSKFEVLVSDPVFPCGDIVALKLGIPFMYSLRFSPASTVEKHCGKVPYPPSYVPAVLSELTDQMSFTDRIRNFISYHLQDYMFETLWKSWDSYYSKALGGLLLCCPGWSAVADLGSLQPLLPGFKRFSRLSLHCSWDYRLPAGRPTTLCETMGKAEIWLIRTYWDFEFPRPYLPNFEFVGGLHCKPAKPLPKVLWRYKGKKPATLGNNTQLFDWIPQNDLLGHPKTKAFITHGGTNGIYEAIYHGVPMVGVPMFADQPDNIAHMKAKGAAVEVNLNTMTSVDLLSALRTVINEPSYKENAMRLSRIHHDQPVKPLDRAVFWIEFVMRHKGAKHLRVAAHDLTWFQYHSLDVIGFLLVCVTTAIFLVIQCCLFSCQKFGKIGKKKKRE
Description: Drug metabolism assessed as recombinant human C-terminal His-tagged UGT2A1-mediated 17-epiestriol-17-glucuronide formation at 200 uM after 15 to 60 mins by HPLC analysis in presence of UDPGA. To be noted: recombinant enzyme. The gist of the method: as §1

The target in series [3] is T3, UDP-glucuronosyltransferase 2B17 (Homo sapiens, UniProt O75795).
T3 sequence (O75795 whole entry): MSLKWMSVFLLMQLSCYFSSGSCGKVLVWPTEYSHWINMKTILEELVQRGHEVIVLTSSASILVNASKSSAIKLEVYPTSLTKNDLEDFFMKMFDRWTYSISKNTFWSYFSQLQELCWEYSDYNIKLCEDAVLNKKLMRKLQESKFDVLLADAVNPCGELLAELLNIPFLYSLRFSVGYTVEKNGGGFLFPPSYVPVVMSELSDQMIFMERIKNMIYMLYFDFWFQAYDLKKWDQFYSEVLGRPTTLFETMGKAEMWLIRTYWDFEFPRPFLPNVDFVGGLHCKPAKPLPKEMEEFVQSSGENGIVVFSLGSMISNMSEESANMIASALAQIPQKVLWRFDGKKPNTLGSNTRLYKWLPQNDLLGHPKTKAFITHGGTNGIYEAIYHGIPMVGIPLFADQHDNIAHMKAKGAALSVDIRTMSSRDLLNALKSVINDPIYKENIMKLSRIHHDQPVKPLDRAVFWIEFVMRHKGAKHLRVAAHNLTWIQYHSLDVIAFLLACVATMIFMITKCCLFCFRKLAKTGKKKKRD
Nature of the series: Drug metabolism assessed as recombinant human C-terminal His-tagged UGT2B17-mediated 16-epiestriol-17-glucuronide formation at 5 mg after 5 hrs by NMR spectroscopic analysis in presence of UDPGA.

For series [4], the target named is T4, UDP-glucuronosyltransferase 1A8 (Homo sapiens, UniProt Q9HAW9).
T4 sequence (Q9HAW9 whole entry): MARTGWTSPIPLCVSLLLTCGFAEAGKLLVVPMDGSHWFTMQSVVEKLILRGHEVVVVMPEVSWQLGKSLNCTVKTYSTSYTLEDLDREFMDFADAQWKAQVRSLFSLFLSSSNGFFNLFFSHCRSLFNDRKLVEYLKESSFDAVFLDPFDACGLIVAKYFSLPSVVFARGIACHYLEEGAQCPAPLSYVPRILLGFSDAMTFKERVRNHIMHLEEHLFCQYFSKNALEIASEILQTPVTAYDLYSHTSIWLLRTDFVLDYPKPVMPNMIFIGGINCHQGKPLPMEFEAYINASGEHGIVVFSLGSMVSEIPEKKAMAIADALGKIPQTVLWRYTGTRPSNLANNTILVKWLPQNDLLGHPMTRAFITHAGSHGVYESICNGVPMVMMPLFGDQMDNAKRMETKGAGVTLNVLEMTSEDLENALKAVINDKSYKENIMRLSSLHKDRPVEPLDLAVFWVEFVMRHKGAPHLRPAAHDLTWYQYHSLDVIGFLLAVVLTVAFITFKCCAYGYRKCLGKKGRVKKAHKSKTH
Nature of the series: Drug metabolism assessed as recombinant human C-terminal His-tagged UGT1A8-mediated estriol-3-glucuronide formation at 200 uM after 15 to 60 mins by HPLC analysis in presence of UDPGA. To be noted: recombinant enzyme. The gist of the method:
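Screen at 200 µM substrate (DMSO, 10% final) with 5 or 50 µg UGT-enriched insect-cell membranes in 50 mM phosphate pH 7.4, 10 mM MgCl2, 5 mM UDPGA; 37°C, 15–60 min. Stopped with perchloric acid, then iced and centrifuged; glucuronides resolved by HPLC. Triplicates with no-UDPGA controls; ≤10% substrate consumed; rates normalized to relative UGT expression (UGT1A7 15.5, UGT1A8 1.4; UGT1A3 = 1.0).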

`C[C@]12CC[C@@H]3c4ccc(O)cc4CC[C@H]3[C@@H]1C[C@@H](O)[C@H]2O`: the Drug metabolism result in series [1] and in series [2] was “metabolite_detected” in each case.
Consider `C[C@]12CC[C@@H]3c4ccc(O)cc4CC[C@H]3[C@@H]1C[C@H](O)[C@@H]2O` [EPIESTRIOL], for which the Drug metabolism result in series [3] is “metabolite_detected”.
In the case of `C[C@]12CC[C@@H]3c4ccc(O)cc4CC[C@H]3[C@@H]1C[C@@H](O)[C@@H]2O` [ESTRIOL], in series [4], the Drug metabolism result is “metabolite_detected”.
